According to ChEMBL document CHEMBL1154876, “Synthesis and antimicrobial studies on novel sulfonamides containing 4-azidomethyl coumarin” (2010):
≈ marks a conversion by molar mass, not a printed value.

Experiments:
Format in all cases: functional
[1] = test system: Mucor; assay: Antifungal activity against Mucor fuscus after 48 to 72 hrs by broth micro dilution method
Procedure, shortened: (§1)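 Test compounds were prepared as 10 mg/ml DMSO stocks and serially diluted twofold in Sabouraud's dextrose broth over 500, 250, 125, 62.5, 31.25, 16, 8, 4, 2 and 1, alongside fluconazole as reference. Plates were inoculated with 1–5 × 10⁴ cfu/ml and held at 25 °C for 48–72 h. The MIC was the lowest concentration showing no visible growth.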

[2] = test system: Aspergillus fumigatus; assay: Antifungal activity against Aspergillus fumigatus after 48 to 72 hrs by broth microdilution method; procedure, shortened: as §1
[3] = test system: Fusarium oxysporum; assay: Antifungal activity against Fusarium oxysporum after 48 to 72 hrs by broth microdilution method; procedure, shortened: as §1
[4] = test system: Candida albicans; assay: Antifungal activity against Candida albicans after 48 to 72 hrs by broth microdilution method; procedure, shortened: as §1
[5] = test system: Escherichia coli; assay: Antibacterial activity against Escherichia coli MTCC 1089 after 18 hrs by broth microdilution method; settings: MTCC 1089, 18 h
[6] = test system: Klebsiella pneumoniae; assay: Antibacterial activity against Klebsiella pneumoniae MTCC 3384 after 18 hrs by broth microdilution method; settings: MTCC 3384, 18 h
[7] = test system: Pseudomonas aeruginosa; assay: Antibacterial activity against Pseudomonas aeruginosa MTCC 1034 after 18 hrs by broth microdilution method; settings: MTCC 1034, 18 h
[8] = test system: Penicillium chrysogenum; assay: Antifungal activity against Penicillium chrysogenum after 48 to 72 hrs by broth microdilution method; procedure, shortened: as §1
[9] = test system: Aspergillus niger; assay: Antifungal activity against Aspergillus niger after 48 to 72 hrs by broth microdilution method; procedure, shortened: as §1
[10] = test system: Enterococcus faecalis; assay: Antibacterial activity against Streptococcus faecalis MTCC 3382 after 18 hrs by broth microdilution method; settings: MTCC 3382, 18 h
[11] = test system: Staphylococcus aureus; assay: Antibacterial activity against Staphylococcus aureus MTCC 3160 after 18 hrs by broth microdilution method; settings: MTCC 3160, 18 h
[12] = test system: Bacillus subtilis; assay: Antibacterial activity against Bacillus subtilis MTCC 297 after 18 hrs by broth microdilution method; settings: MTCC 297, 18 h

Row | SMILES | MIC [1] [µg/mL] | MIC [2] [µg/mL] | MIC [3] [µg/mL] | MIC [4] [µg/mL] | MIC [5] [µg/mL] | MIC [6] [µg/mL] | MIC [7] [µg/mL] | MIC [8] [µg/mL] | MIC [9] [µg/mL] | MIC [10] [µg/mL] | MIC [11] [µg/mL] | MIC [12] [µg/mL]
1 | Cc1cc2oc(=O)cc(CN=[N+]=[N-])c2cc1S(=O)(=O)Nc1ccccc1[N+](=O)[O-] | 8 (≈ 19.3 µM) | 8 (≈ 19.3 µM) | 1 (≈ 2.41 µM) | 250 (≈ 602 µM) | > 500 | 16 (≈ 38.5 µM) | 4 (≈ 9.63 µM) | 4 (≈ 9.63 µM) | 8 (≈ 19.3 µM) | 1 (≈ 2.41 µM) | 1 (≈ 2.41 µM) | 62.5 (≈ 150 µM)
2 | Cc1cc2oc(=O)cc(CN=[N+]=[N-])c2cc1S(=O)(=O)Nc1ccc(Cl)cc1Cl | 16 (≈ 36.4 µM) | 250 (≈ 569 µM) | 1 (≈ 2.28 µM) | 8 (≈ 18.2 µM) | > 500 | 2 (≈ 4.55 µM) | 2 (≈ 4.55 µM) | 62.5 (≈ 142 µM) | 250 (≈ 569 µM) | 1 (≈ 2.28 µM) | 31.2 (≈ 71.1 µM) | 250 (≈ 569 µM)
3 | Cc1cc2oc(=O)cc(CN=[N+]=[N-])c2cc1S(=O)(=O)Nc1ccc(Br)cc1 | 250 (≈ 556 µM) | > 500 | 1 (≈ 2.23 µM) | 125 (≈ 278 µM) | > 500 | 1 (≈ 2.23 µM) | 1 (≈ 2.23 µM) | 16 (≈ 35.6 µM) | > 500 | 1 (≈ 2.23 µM) | 16 (≈ 35.6 µM) | > 500
4 | Cc1ccc(NS(=O)(=O)c2cc3c(CN=[N+]=[N-])cc(=O)oc3cc2C)cc1Cl | 16 (≈ 38.2 µM) | 16 (≈ 38.2 µM) | 1 (≈ 2.39 µM) | 31.2 (≈ 74.6 µM) | > 500 | 8 (≈ 19.1 µM) | 1 (≈ 2.39 µM) | 4 (≈ 9.55 µM) | 16 (≈ 38.2 µM) | 8 (≈ 19.1 µM) | 8 (≈ 19.1 µM) | 4 (≈ 9.55 µM)
5 | Cc1cc2oc(=O)cc(CN=[N+]=[N-])c2cc1S(=O)(=O)Nc1cc([N+](=O)[O-])ccc1Cl | 62.5 (≈ 139 µM) | 2 (≈ 4.45 µM) | 1 (≈ 2.22 µM) | 4 (≈ 8.89 µM) | > 500 | 62.5 (≈ 139 µM) | 2 (≈ 4.45 µM) | 125 (≈ 278 µM) | 8 (≈ 17.8 µM) | 2 (≈ 4.45 µM) | 2 (≈ 4.45 µM) | 125 (≈ 278 µM)
6 | Cc1cc2oc(=O)cc(CBr)c2cc1S(=O)(=O)Cl | 1 (≈ 2.84 µM) | 4 (≈ 11.4 µM) | 1 (≈ 2.84 µM) | 8 (≈ 22.8 µM) | 125 (≈ 356 µM) | 125 (≈ 356 µM) | 125 (≈ 356 µM) | 1 (≈ 2.84 µM) | 4 (≈ 11.4 µM) | 16 (≈ 45.5 µM) | 16 (≈ 45.5 µM) | 16 (≈ 45.5 µM)
7 | Cc1cc2oc(=O)cc(CN=[N+]=[N-])c2cc1S(=O)(=O)Nc1cccc(Cl)c1 | > 500 | 16 (≈ 39.5 µM) | 1 (≈ 2.47 µM) | > 500 | > 500 | 4 (≈ 9.88 µM) | 1 (≈ 2.47 µM) | 2 (≈ 4.94 µM) | 31.2 (≈ 77.2 µM) | 8 (≈ 19.8 µM) | 1 (≈ 2.47 µM) | 16 (≈ 39.5 µM)
8 | Cc1cc2oc(=O)cc(CN=[N+]=[N-])c2cc1S(=O)(=O)Nc1cccc([N+](=O)[O-])c1 | 4 (≈ 9.63 µM) | 8 (≈ 19.3 µM) | 2 (≈ 4.81 µM) | 16 (≈ 38.5 µM) | 125 (≈ 301 µM) | 125 (≈ 301 µM) | 125 (≈ 301 µM) | 2 (≈ 4.81 µM) | 8 (≈ 19.3 µM) | 8 (≈ 19.3 µM) | 4 (≈ 9.63 µM) | 8 (≈ 19.3 µM)
9 | Cc1cc2oc(=O)cc(CN=[N+]=[N-])c2cc1S(=O)(=O)Nc1ccc([N+](=O)[O-])cc1 | 8 (≈ 19.3 µM) | 250 (≈ 602 µM) | 1 (≈ 2.41 µM) | 62.5 (≈ 150 µM) | 250 (≈ 602 µM) | 2 (≈ 4.81 µM) | 1 (≈ 2.41 µM) | 62.5 (≈ 150 µM) | 62.5 (≈ 150 µM) | 4 (≈ 9.63 µM) | 2 (≈ 4.81 µM) | 125 (≈ 301 µM)
10 | Cc1cc2oc(=O)cc(CN=[N+]=[N-])c2cc1S(=O)(=O)Nc1ccc(Cl)cc1 | 16 (≈ 39.5 µM) | 125 (≈ 309 µM) | 1 (≈ 2.47 µM) | 8 (≈ 19.8 µM) | > 500 | 1 (≈ 2.47 µM) | 1 (≈ 2.47 µM) | 16 (≈ 39.5 µM) | 31.2 (≈ 77.2 µM) | 4 (≈ 9.88 µM) | 8 (≈ 19.8 µM) | 16 (≈ 39.5 µM)
11 | Cc1cc2oc(=O)cc(CN=[N+]=[N-])c2cc1S(=O)(=O)Nc1ccc(Cl)c(Cl)c1 | 31.2 (≈ 71.1 µM) | 31.2 (≈ 71.1 µM) | 1 (≈ 2.28 µM) | 16 (≈ 36.4 µM) | > 500 | 1 (≈ 2.28 µM) | 8 (≈ 18.2 µM) | 2 (≈ 4.55 µM) | 16 (≈ 36.4 µM) | 16 (≈ 36.4 µM) | 4 (≈ 9.11 µM) | 2 (≈ 4.55 µM)
12 | Cc1cc2oc(=O)cc(CN=[N+]=[N-])c2cc1S(=O)(=O)Cl | 2 (≈ 6.38 µM) | 8 (≈ 25.5 µM) | 2 (≈ 6.38 µM) | 8 (≈ 25.5 µM) | 125 (≈ 398 µM) | 125 (≈ 398 µM) | 125 (≈ 398 µM) | 4 (≈ 12.8 µM) | 8 (≈ 25.5 µM) | 31.2 (≈ 99.6 µM) | 4 (≈ 12.8 µM) | 31.2 (≈ 99.6 µM)
